Experimental data published in ChEMBL document CHEMBL2384906, “Biological activity, design, synthesis and structure activity relationship of some novel derivatives of curcumin containing sulfonamides” (Eur J Med Chem, 2013).
Values after ≈ are worked out from the molar mass of the structure shown. Active and inactive are the calls of the source. The calls are words filed in the database; no cut-off is given here.

Experiments:
Bacillus cereus [1] = experiment: Antimicrobial activity against Bacillus cereus MTCC 7350 after 24 hrs by broth micro serial dilution method; assay type: functional; conditions: MTCC 7350, 24 h
Outline: (§1)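 This was broth microdilution in autoclaved Mueller-Hinton broth. 150 µL of compound per well was serially diluted […], and 50 µL of test organism was added. Plates were incubated 24 h at 37 °C and optical density was read.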

Aspergillus flavus [2] = experiment: Antifungal activity against Aspergillus flavus MTCC 1021 assessed as zone of inhibition at 40 uM after 48 hrs by disc diffusion method; assay type: functional; conditions: MTCC 1021, 48 h, read-out: IZ
Outline: (§2)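 Spores from 4-day potato dextrose agar cultures, suspended in sterile water at 1.5 × 10⁵ CFU/mL. 0.2 mL was spread on potato dextrose agar. 5 mm filter-paper discs soaked with test compound were laid on the lawn. Incubation was 48 h at 28 °C, then the inhibition zone was measured in mm. Fluconazole was the positive control and acetone the negative control.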

Curvularia lunata [3] = experiment: Antifungal activity against Curvularia lunata MTCC 581 assessed as zone of inhibition at 40 uM after 48 hrs by disc diffusion method; assay type: functional; conditions: MTCC 581, 48 h, read-out: IZ; outline: as §2
Aspergillus niger [4] = experiment: Antifungal activity against Aspergillus niger MTCC 1108 after 48 hrs; assay type: functional; conditions: MTCC 1108, 48 h
Aspergillus flavus [5] = experiment: Antifungal activity against Aspergillus flavus MTCC 1021 assessed as zone of inhibition at 20 uM after 48 hrs by disc diffusion method; assay type: functional; conditions: MTCC 1021, 48 h, read-out: IZ; outline: as §2
Trichoderma viride [6] = experiment: Antifungal activity against Trichoderma viride MTCC 1107 assessed as zone of inhibition at 20 uM after 48 hrs by disc diffusion method; assay type: functional; conditions: MTCC 1107, 48 h, read-out: IZ; outline: as §2
Aspergillus flavus [7] = experiment: Antifungal activity against Aspergillus flavus MTCC 1021 after 48 hrs; assay type: functional; conditions: MTCC 1021, 48 h
Bacillus cereus [8] = experiment: Antimicrobial activity against Bacillus cereus MTCC 7350 assessed as diameter of inhibition zone at 20 uM after 24 hrs by Kirby -Baur disc diffusion method; assay type: functional
Outline: (§3)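 Kirby-Bauer disc diffusion was used. Acetone stocks (160 µM) were serially doubled down to 80, 40 and 20 µM. 4 µL of each went onto 5 mm sterile paper discs, which were dried 30 min at 50 °C. Inoculum was 1.5 × 10⁸ CFU/mL diluted to 3 × 10² CFU/mL, and 50 µL was spread on Mueller-Hinton agar. After 24 h at 37 °C the inhibition-zone diameter was measured. Ciprofloxacin served as positive control.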

Curvularia lunata [9] = experiment: Antifungal activity against Curvularia lunata MTCC 581 assessed as zone of inhibition at 80 uM after 48 hrs by disc diffusion method; assay type: functional; conditions: MTCC 581, 48 h, read-out: IZ; outline: as §2
Aspergillus niger [10] = experiment: Antifungal activity against Aspergillus niger MTCC 1108 assessed as zone of inhibition at 20 uM after 48 hrs by disc diffusion method; assay type: functional; outline: as §2
Curvularia lunata [11] = experiment: Antifungal activity against Curvularia lunata MTCC 581 assessed as zone of inhibition at 20 uM after 48 hrs by disc diffusion method; assay type: functional; conditions: MTCC 581, 48 h, read-out: IZ; outline: as §2
Staphylococcus aureus [12] = experiment: Antimicrobial activity against Staphylococcus aureus ATCC 11632 assessed as diameter of inhibition zone at 40 uM after 24 hrs by Kirby -Baur disc diffusion method; assay type: functional; conditions: ATCC 11632, 24 h, read-out: DIZ; outline: as §3
Trichoderma viride [13] = experiment: Antifungal activity against Trichoderma viride MTCC 1107 after 48 hrs; assay type: functional; conditions: MTCC 1107, 48 h
Staphylococcus aureus [14] = experiment: Antimicrobial activity against Staphylococcus aureus ATCC 11632 assessed as diameter of inhibition zone at 20 uM after 24 hrs by Kirby -Baur disc diffusion method; assay type: functional; outline: as §3
HeLa = experiment: Cytotoxicity against human HeLa cells after 24 hrs by MTT assay; assay type: functional, cell-based
Outline: (§4)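 The MTT assay seeded 5 × 10⁴ cells per well and grew them 24 h in RPMI 1640 with compound at 2.5–200 µM. Medium without cells was the blank and adriamycin the positive control. MTT was added for 4 h at 37 °C, formazan was solubilised, and absorbance was read at 570 nm. IC50 is the concentration that cuts viability 50% against untreated cells.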

Staphylococcus aureus [15] = experiment: Antimicrobial activity against Staphylococcus aureus ATCC 11632 assessed as diameter of inhibition zone at 80 uM after 24 hrs by Kirby -Baur disc diffusion method; assay type: functional; conditions: ATCC 11632, 24 h, read-out: DIZ; outline: as §3
Aspergillus niger [16] = experiment: Antifungal activity against Aspergillus niger MTCC 1108 assessed as zone of inhibition at 80 uM after 48 hrs by disc diffusion method; assay type: functional; conditions: MTCC 1108, 48 h, read-out: IZ; outline: as §2
Bacillus cereus [17] = experiment: Antimicrobial activity against Bacillus cereus MTCC 7350 assessed as diameter of inhibition zone at 40 uM after 24 hrs by Kirby -Baur disc diffusion method; assay type: functional; outline: as §3
Escherichia coli [18] = experiment: Antimicrobial activity against Escherichia coli ATCC 35218 assessed as diameter of inhibition zone at 80 uM after 24 hrs by Kirby -Baur disc diffusion method; assay type: functional; outline: as §3
Salmonella typhi [19] = experiment: Antimicrobial activity against Salmonella typhi ATCC 23564 assessed as diameter of inhibition zone at 80 uM after 24 hrs by Kirby -Baur disc diffusion method; assay type: functional; conditions: Salmonella enterica subsp. enterica serovar Typhi
Escherichia coli [20] = experiment: Antimicrobial activity against Escherichia coli ATCC 35218 after 24 hrs by broth micro serial dilution method; assay type: functional; conditions: ATCC 35218, 24 h; outline: as §1
HepG2 = experiment: Cytotoxicity against human HepG2 cells after 24 hrs by MTT assay; assay type: functional, cell-based; outline: as §4
Trichoderma viride [21] = experiment: Antifungal activity against Trichoderma viride MTCC 1107 assessed as zone of inhibition at 80 uM after 48 hrs by disc diffusion method; assay type: functional; conditions: MTCC 1107, 48 h, read-out: IZ; outline: as §2
Curvularia lunata [22] = experiment: Antifungal activity against Curvularia lunata MTCC 581 after 48 hrs; assay type: functional; conditions: MTCC 581, 48 h
Aspergillus flavus [23] = experiment: Antifungal activity against Aspergillus flavus MTCC 1021 assessed as zone of inhibition at 80 uM after 48 hrs by disc diffusion method; assay type: functional; conditions: MTCC 1021, 48 h, read-out: IZ; outline: as §2
Pseudomonas aeruginosa [24] = experiment: Antimicrobial activity against Pseudomonas aeruginosa ATCC 15499 assessed as diameter of inhibition zone at 80 uM after 24 hrs by Kirby -Baur disc diffusion method; assay type: functional; outline: as §3
QG-56 = experiment: Cytotoxicity against human QG56 cells after 24 hrs by MTT assay; assay type: functional, cell-based; outline: as §4
Bacillus cereus [25] = experiment: Antimicrobial activity against Bacillus cereus MTCC 7350 assessed as diameter of inhibition zone at 80 uM after 24 hrs by Kirby -Baur disc diffusion method; assay type: functional; conditions: MTCC 7350, 24 h, read-out: DIZ; outline: as §3
Mus musculus = experiment: Antiinflammatory activity in mouse assessed as inhibition of carrageenan-induced increase in paw volume at 200 mg/kg administered 1 hr prior to carrageenan challenge measured after 3 hrs relative to control; assay type: functional
Outline: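 Mice were fasted 2 h and placed in groups of five. Controls received saline i.p. Phenylbutazone was given at 100 mg/kg i.p., curcumin at 200 mg/kg i.p., and derivatives at 200 mg/kg. After 1 h, 0.1 mL of 1% carrageenan in saline was injected subplantar into the right hind paw. Paw volume was followed by plethysmometer for 3 h, and % inhibition was calculated as (Vc − Vt)/Vc × 100.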

Salmonella typhi [26] = experiment: Antimicrobial activity against Salmonella typhi ATCC 23564 after 24 hrs by broth micro serial dilution method; assay type: functional; conditions: Salmonella enterica subsp. enterica serovar Typhi
Pseudomonas aeruginosa [27] = experiment: Antimicrobial activity against Pseudomonas aeruginosa ATCC 15499 after 24 hrs by broth micro serial dilution method; assay type: functional; conditions: ATCC 15499, 24 h; outline: as §1
Staphylococcus aureus [28] = experiment: Antimicrobial activity against Staphylococcus aureus ATCC 11632 after 24 hrs by broth micro serial dilution method; assay type: functional; conditions: ATCC 11632, 24 h; outline: as §1
Aspergillus niger [29] = experiment: Antifungal activity against Aspergillus niger MTCC 1108 assessed as zone of inhibition at 40 uM after 48 hrs by disc diffusion method; assay type: functional; conditions: MTCC 1108, 48 h, read-out: IZ; outline: as §2
HCT-116 = experiment: Cytotoxicity against human HCT116 cells after 24 hrs by MTT assay; assay type: functional, cell-based; outline: as §4
Trichoderma viride [30] = experiment: Antifungal activity against Trichoderma viride MTCC 1107 assessed as zone of inhibition at 40 uM after 48 hrs by disc diffusion method; assay type: functional; conditions: MTCC 1107, 48 h, read-out: IZ; outline: as §2

COc1ccc(NS(=O)(=O)c2ccc(/N=N/C(C(=O)/C=C/c3ccc(O)c(OC)c3)=C(O)\C=C\c3ccc(O)c(OC)c3)cc2)nn1
MIC (Bacillus cereus [1]): > 80 µM
zone of inhibition at 40 µM (Aspergillus flavus [2]): 12 mm
zone of inhibition at 40 µM (Curvularia lunata [3]): 16 mm
MIC (Aspergillus niger [4]): > 80 µM
zone of inhibition at 20 µM (Aspergillus flavus [5]): 11 mm
zone of inhibition at 20 µM (Trichoderma viride [6]): 12 mm
MIC (Aspergillus flavus [7]): 40 µM (≈ 26.4 µg/mL)
diameter of the inhibition zone (DIZ) (Bacillus cereus [8]): inactive
zone of inhibition at 80 µM (Curvularia lunata [9]): 19 mm
inhibition zone (IZ) (Aspergillus niger [10]): inactive
zone of inhibition at 20 µM (Curvularia lunata [11]): 12 mm
zone of inhibition at 40 µM (Staphylococcus aureus [12]): 9 mm
MIC (Trichoderma viride [13]): 20 µM (≈ 13.2 µg/mL)
diameter of the inhibition zone (DIZ) (Staphylococcus aureus [14]): inactive
IC50 (HeLa): 100 µM
zone of inhibition at 80 µM (Staphylococcus aureus [15]): 11 mm
zone of inhibition at 80 µM (Aspergillus niger [16]): 12 mm
diameter of the inhibition zone (DIZ) (Bacillus cereus [17]): inactive
diameter of the inhibition zone (DIZ) (Escherichia coli [18]): inactive
diameter of the inhibition zone (DIZ) (Salmonella typhi [19]): inactive
MIC (Escherichia coli [20]): > 80 µM
IC50 (HepG2): > 100 µM
zone of inhibition at 80 µM (Trichoderma viride [21]): 19 mm
MIC (Curvularia lunata [22]): 20 µM (≈ 13.2 µg/mL)
zone of inhibition at 80 µM (Aspergillus flavus [23]): 15 mm
diameter of the inhibition zone (DIZ) (Pseudomonas aeruginosa [24]): inactive
IC50 (QG-56): > 100 µM
zone of inhibition at 80 µM (Bacillus cereus [25]): 9 mm
inhibition in vivo at 200 mg/kg (Mus musculus): 29%
MIC (Salmonella typhi [26]): inactive
MIC (Pseudomonas aeruginosa [27]): > 80 µM
MIC (Staphylococcus aureus [28]): > 80 µM
zone of inhibition at 40 µM (Aspergillus niger [29]): 9 mm
IC50 (HCT-116): Not Active
zone of inhibition at 40 µM (Trichoderma viride [30]): 16 mm
